Consider 8 compounds from ChEMBL document CHEMBL3045276, “Synthesis and biological activity of some novel trifluoromethyl-substituted 1,2,4-triazole and bis(1,2,4-triazole) Mannich bases containing piperazine rings” (2010).

Common to all, as to assay type: functional
Assay [1] deals with Echinochloa crus-galli. The assay can be described thus: Herbicidal activity against Echinochloa crus-galli (barnyard grass) assessed as inhibition of seedling growth at 100 ug/mL at 28 degC. In short, it runs like this:
(§1)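 Ten barnyardgrass seeds placed in cup over glass beads and filter paper holding 5 mL aqueous test solution (emulsified if needed); germinated 65 h at 28 ± 1 °C under light. Mean above-ground seedling height per cup measured; inhibition percentage derived.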

The test system of assay [2] is Brassica rapa subsp. oleifera. The assay can be described thus: Herbicidal activity against Brassica rapa subsp. oleifera assessed as inhibition of root growth at 10 ug/mL at 28 degC. In short, it runs like this:
(§2)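 Rape seeds soaked 4 h in distilled water, then 15 per 6 cm dish on filter paper wetted with 2 mL aqueous test solution (emulsified if needed); germinated 65 h at 28 ± 1 °C in darkness. Mean length of 10 roots per dish measured; percentage inhibition calculated against distilled-water check.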

The subject of assay [3] is Brassica rapa subsp. oleifera. Put plainly: Herbicidal activity against Brassica rapa subsp. oleifera assessed as inhibition of root growth at 100 ug/mL at 28 degC. The essentials:
as §2

Another assay relates to Sclerotinia sclerotiorum. Put plainly: Fungicidal activity against Sclerotinia sclerotiorum in cucumber plant two seed leaves stage assessed as control efficacy from disease indices at 500 ug/mL at 18 to 30 degC and above 80%RH relative to control. The following applies: read-out: GI. The essentials: (§3)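 Cucumber seeds germinated (soaked 2 h in water at 50 °C, kept moist 24 h at 28 °C) and grown in 1:1 vermiculite/peat; two-seed-leaf plants sprayed at 500 μg/mL, then inoculated 2 h later by spraying conidial (C. cassiicola, A. citrullina, P. cubensis), bacterial (P. syringae) or mycelial (S. sclerotiorum) suspension. Held 18-30 °C, >80% RH; four repeats; control efficacy = (CK−PT)/CK×100 from disease indices once untreated plants fully symptomatic.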

Assay [4] concerns Pseudoperonospora cubensis. Put plainly: Fungicidal activity against Pseudoperonospora cubensis in cucumber plant two seed leaves stage assessed as control efficacy from disease indices at 500 ug/mL at 18 to 30 degC and above 80%RH relative to control. The following applies: read-out: GI. In short, it runs like this:
as §3

The next assay deals with Ascochyta. Put plainly: Fungicidal activity against Ascochyta […] in cucumber plant two seed leaves stage assessed as control efficacy from disease indices at 500 ug/mL at 18 to 30 degC and above 80%RH relative to control. The following applies: read-out: GI. In short, it runs like this: as §3
Assay [5] has as its system Pseudomonas amygdali pv. lachrymans. The assay can be described thus: Fungicidal activity against Pseudomonas syringae pv. lachrymans in cucumber plant two seed leaves stage assessed as control efficacy from disease indices at 500 ug/mL at 18 to 30 degC and above 80%RH relative to control. The conditions noted are these: read-out: GI. In short, it runs like this: as §3

Another assay concerns Corynespora cassiicola. Put plainly: Fungicidal activity against Corynespora cassiicola in cucumber plant two seed leaves stage assessed as control efficacy from disease indices at 500 ug/mL at 18 to 30 degC and above 80%RH relative to control. The conditions noted are these: read-out: GI. The essentials: as §3
Assay [6] has as its system Echinochloa crus-galli. The assay can be described thus: Herbicidal activity against Echinochloa crus-galli (barnyard grass) assessed as inhibition of seedling growth at 10 ug/mL at 28 degC. The essentials: as §1

By inhibition is commonly meant how much of the control response was suppressed.

Take `COc1ccc(/C=N/n2c(C(F)(F)F)nn(CN3CCN(c4nccc(C)n4)CC3)c2=S)cc1`: the results for the inhibition at 100 µg/mL (in the assay on Echinochloa crus-galli [1]; in [3]) were 34.3% and 30.3%, respectively. The results for the inhibition at 10 µg/mL (in assay [2]; with Echinochloa crus-galli [6]) were 0% and 15.3%, respectively. Moreover, the inhibition of growth at 500 µg/mL worked out at 50.9% in the assay on Sclerotinia sclerotiorum; 72.5% in assay [4]; 67.7% in the assay with Ascochyta; 30.6% in [5]; 52.8% in the assay on Corynespora cassiicola.

As for `FC(F)(F)c1nn(CN2CCN(c3ncccn3)CC2)c(=S)n1/N=C/c1ccccc1`, the inhibition at 100 µg/mL in the assay with Echinochloa crus-galli [1] was found to be 0%; in assay [3] it was 66.8%. Moreover, the inhibition at 10 µg/mL in assay [2] stood at 49.2%; in the assay with Echinochloa crus-galli [6] it was 0%. Also, the inhibition of growth at 500 µg/mL was 41.7% in the assay on Sclerotinia sclerotiorum; 66.3% in assay [4]; 37.1% in the assay with Ascochyta; 55.8% in assay [5]; 56.2% in the assay with Corynespora cassiicola.

Turning to `Fc1ccccc1/C=N/n1c(C(F)(F)F)nn(CN2CCN(Cn3nc(C(F)(F)F)n(/N=C/c4ccccc4F)c3=S)CC2)c1=S`, the inhibition at 100 µg/mL in the assay with Echinochloa crus-galli [1] stood at 26.6%; in assay [3], 4.3%. In addition, the inhibition at 10 µg/mL in [2] came to 0%; with Echinochloa crus-galli [6] it was 10.7%. Besides, the inhibition of growth at 500 µg/mL in the assay with Sclerotinia sclerotiorum was 25.9%; in assay [4], 79.9%; in the assay on Ascochyta, 86.5%; in assay [5] it was 6.8%; in the assay on Corynespora cassiicola it was 84.7%.

As for `Cc1ccc(/C=N/n2c(C(F)(F)F)nn(CN3CCN(Cn4nc(C(F)(F)F)n(/N=C/c5ccc(C)c(C)c5)c4=S)CC3)c2=S)cc1C`, the inhibition at 100 µg/mL turned out to be 28% with Echinochloa crus-galli [1] and 27.4% in assay [3]. Also, the results for the inhibition at 10 µg/mL (in [2]; in the assay with Echinochloa crus-galli [6]) were 0% and 1.5%, respectively. The inhibition of growth at 500 µg/mL in the assay on Sclerotinia sclerotiorum was 32.7%; in assay [4], 78.7%; in the assay on Ascochyta, 26%; in assay [5], 36.7%; with Corynespora cassiicola, 67.4%.

On to `Cc1ccnc(N2CCN(Cn3nc(C(F)(F)F)n(/N=C/c4ccc(C)c(C)c4)c3=S)CC2)n1`, for which the inhibition at 100 µg/mL is 27.8% in the assay with Echinochloa crus-galli [1] and 11.2% in assay [3]. Also, the inhibition at 10 µg/mL (in [2]; with Echinochloa crus-galli [6]) was 0% each time. The inhibition of growth at 500 µg/mL was 51.9% in the assay with Sclerotinia sclerotiorum; 69.5% in [4]; 70% in the assay on Ascochyta; 22% in assay [5]; 38.7% with Corynespora cassiicola.

In the case of `Cc1cc(C)nc(N2CCN(Cn3nc(C(F)(F)F)n(/N=C/c4ccccc4[N+](=O)[O-])c3=S)CC2)n1`, the inhibition at 100 µg/mL came to 10.2% in the assay on Echinochloa crus-galli [1] and 11.2% in [3]. Besides, the inhibition at 10 µg/mL (in assay [2]; with Echinochloa crus-galli [6]) was 0% in each case. In addition, the inhibition of growth at 500 µg/mL in the assay on Sclerotinia sclerotiorum came out at 39.3%; in [4] it was 77.2%; in the assay on Ascochyta, 88.4%; in assay [5], 46.5%; with Corynespora cassiicola, 87.8%.

For `Cc1cc(C)nc(N2CCN(Cn3nc(C(F)(F)F)n(/N=C/c4ccccc4F)c3=S)CC2)n1`, the values for the inhibition at 100 µg/mL (in the assay on Echinochloa crus-galli [1]; in assay [3]) were 33.2% and 72.4%, respectively. Also, the inhibition at 10 µg/mL in assay [2] amounted to 67.1%; in the assay with Echinochloa crus-galli [6] it was 17.1%. Also, the inhibition of growth at 500 µg/mL with Sclerotinia sclerotiorum was 72%; in assay [4], 79.2%; with Ascochyta, 83.5%; in [5], 56.1%; in the assay on Corynespora cassiicola, 78.7%.

On to `COc1ccc(/C=N/n2c(C(F)(F)F)nn(CN3CCN(Cn4nc(C(F)(F)F)n(/N=C/c5ccc(OC)cc5)c4=S)CC3)c2=S)cc1`, for which the figures for the inhibition at 100 µg/mL (in the assay with Echinochloa crus-galli [1]; in assay [3]) were 25.5% and 29.5%, respectively. Further, the inhibition at 10 µg/mL in [2] was 0%; with Echinochloa crus-galli [6], 5.5%. Besides, the inhibition of growth at 500 µg/mL turned out to be 62% in the assay with Sclerotinia sclerotiorum; 84.5% in [4]; 89.7% in the assay with Ascochyta; 55.6% in assay [5]; 44.1% in the assay on Corynespora cassiicola.
